# Activity calls are given as the source filed them. No cut-off for these calls is given here.
# Columns and labels:
# [1] = biological target: T1, Alpha-1D adrenergic receptor (Homo sapiens, UniProt P25100); experiment: Displacement of [3H]-Prazosin from human alpha-1D adrenergic receptor transfected in CHO cell membranes after 2 hrs by microplate scintillation counting analysis
# T1 sequence (P25100 whole entry): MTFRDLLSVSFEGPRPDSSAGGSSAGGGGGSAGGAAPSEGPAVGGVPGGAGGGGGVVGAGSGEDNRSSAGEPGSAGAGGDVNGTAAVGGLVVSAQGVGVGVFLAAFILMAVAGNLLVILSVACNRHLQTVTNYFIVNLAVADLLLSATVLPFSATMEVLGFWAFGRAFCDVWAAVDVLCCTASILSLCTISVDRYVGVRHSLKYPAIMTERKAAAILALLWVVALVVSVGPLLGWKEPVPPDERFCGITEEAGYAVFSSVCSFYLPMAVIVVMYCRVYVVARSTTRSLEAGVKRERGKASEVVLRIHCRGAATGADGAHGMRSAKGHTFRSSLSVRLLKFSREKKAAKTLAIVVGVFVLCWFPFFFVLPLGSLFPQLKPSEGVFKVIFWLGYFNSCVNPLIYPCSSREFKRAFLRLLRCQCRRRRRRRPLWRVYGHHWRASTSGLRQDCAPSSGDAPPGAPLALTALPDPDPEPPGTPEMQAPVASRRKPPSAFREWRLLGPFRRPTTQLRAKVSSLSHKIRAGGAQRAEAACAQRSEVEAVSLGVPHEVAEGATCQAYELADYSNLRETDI
# Method in brief: (§1)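 Radioligand competition binding used [3H]prazosin on membranes from CHO cells transfected with human cloned α1A-, α1B- or α1D-adrenoceptors.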
# [2] = Cytotoxicity against HEK293A cells transfected with alpha-1A adrenergic receptor assessed as cell viability by sulforhodamine B assay; assay type: cell-based; details: Homo sapiens, HEK293-A
# Method in brief: (§2)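 Standard sulforhodamine B colorimetric assay in HEK293A cells stably transfected with α1A-AR or α1D-AR.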
# [3] = Cytotoxicity against HEK293A cells transfected with alpha-1D adrenergic receptor assessed as cell viability by sulforhodamine B assay; assay type: cell-based; details: Homo sapiens, HEK293-A; method in brief: as §2
# [4] = biological target: T2, Alpha-1D adrenergic receptor (Homo sapiens) (UniProt P25100); experiment: Binding affinity to alpha-1D adrenergic receptor (unknown origin) transfected in HEK293 cells at 20 nM after 20 mins by flow cytometric analysis; assay type: cell-based
# T2 sequence (whole entry): T1 sequence (P25100 whole entry)
# [5] = biological target: T2, Alpha-1D adrenergic receptor (Homo sapiens); experiment: Binding affinity to alpha-1D adrenergic receptor (unknown origin) transfected in HEK293A cells at 10 nM after 5 mins by DiD dye-based confocal microscopic analysis; assay type: cell-based; details: HEK293-A
# Method in brief: (§3)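 α1A-AR- or α1D-AR-transfected HEK293A cells, or untransfected HEK293A cells as the receptor-free control, were incubated with the probe plus DiD (red, colocalization) for 5 min at 37 °C. Probe signal was compared with the DiD-stained surface for subcellular localization by fluorescence microscopy.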
# [6] = biological target: T2, Alpha-1D adrenergic receptor (Homo sapiens); experiment: Binding affinity to alpha-1D adrenergic receptor (unknown origin) transfected in HEK293A cells at 10 nM after 5 mins by DiD dye-based confocal microscopic analysis in presence of alpha1 adrenergic receptor antagonist tamsulosin; assay type: cell-based; details: HEK293-A
# Method in brief: (§4)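 Transfected HEK293A cells expressing α1A-AR or α1D-AR were incubated with the probe, DiD and tamsulosin as competing α1-AR antagonist for 5 min at 37 °C. Fluorescence labelling was imaged by confocal microscopy.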
# [7] = Drug uptake in HEK293A cells at 10 nM after 5 mins by DiD dye-based confocal microscopic analysis; assay type: ADME, cell-based; details: human, hek293-a, 0.01 µM; method in brief: as §3
# [8] = biological target: T3, Alpha-1A adrenergic receptor (Homo sapiens, UniProt P35348); experiment: Displacement of [3H]-Prazosin from human alpha-1A adrenergic receptor transfected in CHO cell membranes after 2 hrs by microplate scintillation counting analysis; method in brief: as §1
# T3 sequence (P35348 whole entry): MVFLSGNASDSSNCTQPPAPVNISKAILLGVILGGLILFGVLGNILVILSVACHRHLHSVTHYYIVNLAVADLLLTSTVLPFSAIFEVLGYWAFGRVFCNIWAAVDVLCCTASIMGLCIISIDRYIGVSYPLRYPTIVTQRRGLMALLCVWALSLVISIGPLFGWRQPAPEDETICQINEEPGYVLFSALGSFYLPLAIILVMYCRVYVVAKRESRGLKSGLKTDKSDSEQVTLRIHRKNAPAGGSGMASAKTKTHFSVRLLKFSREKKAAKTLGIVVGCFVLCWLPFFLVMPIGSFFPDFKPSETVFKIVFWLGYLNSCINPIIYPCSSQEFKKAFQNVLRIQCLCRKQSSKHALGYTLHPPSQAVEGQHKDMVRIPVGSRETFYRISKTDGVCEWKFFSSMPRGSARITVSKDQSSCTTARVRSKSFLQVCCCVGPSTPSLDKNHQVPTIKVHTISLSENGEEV
# [9] = biological target: T4, Alpha-1B adrenergic receptor (Homo sapiens, UniProt P35368); experiment: Displacement of [3H]-Prazosin from human alpha-1B adrenergic receptor transfected in CHO cell membranes after 2 hrs by microplate scintillation counting analysis; method in brief: as §1
# T4 sequence (P35368 whole entry): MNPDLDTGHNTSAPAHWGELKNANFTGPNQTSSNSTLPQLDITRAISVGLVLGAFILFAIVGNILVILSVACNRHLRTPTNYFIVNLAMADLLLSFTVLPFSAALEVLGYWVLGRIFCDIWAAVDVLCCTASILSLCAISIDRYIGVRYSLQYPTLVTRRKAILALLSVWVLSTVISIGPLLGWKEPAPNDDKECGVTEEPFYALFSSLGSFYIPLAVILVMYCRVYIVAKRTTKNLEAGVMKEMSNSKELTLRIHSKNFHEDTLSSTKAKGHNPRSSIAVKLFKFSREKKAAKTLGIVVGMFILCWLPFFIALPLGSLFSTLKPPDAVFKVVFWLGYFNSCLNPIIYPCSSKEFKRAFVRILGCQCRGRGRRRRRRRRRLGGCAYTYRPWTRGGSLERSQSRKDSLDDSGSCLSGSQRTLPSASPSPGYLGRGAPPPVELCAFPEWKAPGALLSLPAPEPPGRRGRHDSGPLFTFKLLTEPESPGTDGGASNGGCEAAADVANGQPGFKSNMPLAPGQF
# [10] = biological target: T5, Alpha-1A adrenergic receptor (Homo sapiens) (UniProt P35348); experiment: Binding affinity to alpha-1A adrenergic receptor (unknown origin) transfected in HEK293A cells at 20 nM after 5 mins by DiD dye-based confocal microscopic analysis; assay type: cell-based; details: HEK293-A; method in brief: as §3
# T5 sequence (whole entry): T3 sequence (P35348 whole entry)
# [11] = biological target: T5, Alpha-1A adrenergic receptor (Homo sapiens); experiment: Binding affinity to alpha-1A adrenergic receptor (unknown origin) transfected in HEK293A cells at 20 nM after 5 mins by DiD dye-based confocal microscopic analysis in presence of alpha1 adrenergic receptor antagonist tamsulosin; assay type: cell-based; details: HEK293-A; method in brief: as §4
# [12] = Drug uptake in HEK293A cells at 20 nM after 5 mins by DiD dye-based confocal microscopic analysis; assay type: ADME, cell-based; details: human, hek293-a, 0.02 µM; method in brief: as §3
# [13] = biological target: T5, Alpha-1A adrenergic receptor (Homo sapiens); experiment: Binding affinity to alpha-1A adrenergic receptor (unknown origin) transfected in HEK293A cells at 15 nM measured 5 mins post wash out by DiD dye-based confocal microscopic analysis; assay type: cell-based; details: HEK293-A
# Method in brief: (§5)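 HEK293A cells stably transfected with α1A-AR or α1D-AR, or untransfected HEK293A cells, were incubated with the probe at 15 nM plus the membrane dye DiD for 5 min at 37 °C. Cells were washed immediately and imaged by confocal fluorescence microscopy at identical exposure times.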
# [14] = biological target: T2, Alpha-1D adrenergic receptor (Homo sapiens); experiment: Binding affinity to alpha-1D adrenergic receptor (unknown origin) transfected in HEK293A cells at 15 nM measured 5 mins post wash out by DiD dye-based confocal microscopic analysis; assay type: cell-based; details: HEK293-A; method in brief: as §5
# [15] = biological target: T5, Alpha-1A adrenergic receptor (Homo sapiens); experiment: Binding affinity to alpha-1A adrenergic receptor (unknown origin) transfected in HEK293A cells at 15 nM measured 5 mins post wash out by DiD dye-based confocal microscopic analysis in presence of alpha1 adrenergic receptor antagonist tamsulosin; assay type: cell-based; details: HEK293-A
# Method in brief: (§6)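 α1A-AR- or α1D-AR-transfected HEK293A cells were incubated with the probe at 15 nM, DiD and tamsulosin at 300 nM as competitor for 5 min at 37 °C. Cells were washed immediately and imaged by confocal microscopy at identical exposure.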
# [16] = biological target: T2, Alpha-1D adrenergic receptor (Homo sapiens); experiment: Binding affinity to alpha-1D adrenergic receptor (unknown origin) transfected in HEK293A cells at 15 nM measured 5 mins post wash out by DiD dye-based confocal microscopic analysis in presence of alpha1 adrenergic receptor antagonist tamsulosin; assay type: cell-based; details: HEK293-A; method in brief: as §6
# [17] = Drug uptake in HEK293A cells at 15 nM measured 5 mins post wash out by DiD dye-based confocal microscopic analysis; assay type: ADME, cell-based; details: human, hek293-a, 0.015 µM; method in brief: as §5
SMILES,IC50 [1] [µM],Ki [1] [µM],IC50 [2] [µM],IC50 [3] [µM],Activity [4],Activity [5],Activity [6],Drug uptake [7],IC50 [8] [µM],Ki [8] [µM],IC50 [9] [µM],Ki [9] [µM],Activity [10],Activity [11],Drug uptake [12],Activity [13],Activity [14],Activity [15],Activity [16],Drug uptake [17]
CCN(CC)c1ccc2cc(-n3cc(C(=O)N4CCN(c5nc(N)c6cc(OC)c(OC)cc6n5)CC4)nn3)c(=O)oc2c1,0.0022,0.0004,12,32,Active,Active,inactive,Active,0.0006,0.0003,0.0012,0.0001,–,–,–,–,–,–,–,–
CCN(CC)c1ccc2cc(-n3cc(CN4CCN(c5nc(N)c6cc(OC)c(OC)cc6n5)CC4)nn3)c(=O)oc2c1,0.0452,0.0275,26,17,–,–,–,–,0.0524,0.0299,0.0524,0.0299,Active,inactive,Active,–,–,–,–,–
COc1cc2nc(N3CCN(C(=O)c4cn(-c5cc6ccc(O)cc6oc5=O)nn4)CC3)nc(N)c2cc1OC,< 0.005,–,> 100,85,–,–,–,–,0.0025,0.0013,< 0.005,–,–,–,–,Active,Active,inactive,inactive,Active

# Source: ChEMBL document CHEMBL3580589, “Discovery of Quinazoline-Based Fluorescent Probes to α1-Adrenergic Receptors” (ACS Med Chem Lett, 2015)
